In general, IC50 refers to the point on the concentration scale where inhibition reaches its midpoint.

The test system of one assay is Pseudomonas aeruginosa. As to the kind of experiment: Antimicrobial activity against Pseudomonas aeruginosa after 18 hrs. Type of assay: functional, organism-based. The essentials:
(§1)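 Strains grown on Mueller-Hinton agar, then in Mueller-Hinton broth with CaCl₂/MgCl₂ at 37 °C for 18 h. Serially diluted (K. pneumoniae and P. aeruginosa 10^-6, S. aureus 10^-8, S. pneumoniae 10^-4, as cfu/mL) and equilibrated 30 min at 37 °C. Incubated with samples, shaken at 37 °C and 60% humidity for 18 h. Read at OD650. Streptomycin 50 μg/mL control wells.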

For a further assay, the system named is THP-1. The experiment in a line: Cytotoxicity against human THP1 cells after 72 hrs by WST-1 assay. Type of assay: cell-based. The settings on record: THP-1, 72 h. The essentials:
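THP-1 cells kept in RPMI 1640 with 10% FBS, 2 mM L-glutamine, penicillin/streptomycin and 10 μM 2-mercaptoethanol at 37 °C, 5% CO₂. Seeded at 2.5 × 10⁴ cells/well and exposed to samples at 250 μg/mL final for 72 h. WST-1 added for 1–2 h, absorbance read at 450 nm. Controls were 10 μM camptothecin and 0.1% DMSO.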

In another assay the test system is Klebsiella pneumoniae. As to the kind of experiment: Antimicrobial activity against Klebsiella pneumoniae after 18 hrs. Type of assay: functional, organism-based. The essentials: as §1
The test system of another assay is Streptococcus pneumoniae. The experiment in a line: Antimicrobial activity against Streptococcus pneumoniae after 18 hrs. Type of assay: functional, organism-based. The essentials:
as §1

Another assay deals with Staphylococcus aureus. As to the kind of experiment: Antimicrobial activity against Staphylococcus aureus after 18 hrs. Type of assay: functional, organism-based. The essentials: as §1

Regarding `C=C1CC[C@H]2C(C)(C)[C@H](O)CC[C@]2(C)[C@@H]1C[C@@H]1CCC(=C)[C@H](CC/C(C)=C/CO)[C@@]1(C)C(=O)O` [TRICHOMYCIN B], the 50% inhibitory concentration (IC50) in the assay with Pseudomonas aeruginosa was > 473 µM; in the assay on THP-1, 640 µM; with Klebsiella pneumoniae, > 473 µM; with Streptococcus pneumoniae, 6 µM; in the assay with Staphylococcus aureus, 12 µM.

`C=C1CC[C@H]2C(C)(C)[C@H](O)CC[C@]2(C)[C@@H]1C[C@@H]1CCC(=C)[C@H](CC/C(C)=C/COC=O)[C@@]1(C)C(=O)O` [TRICHOMYCIN A]: the IC50 with Pseudomonas aeruginosa is > 500 µM; in the assay with THP-1, > 1000 µM; with Klebsiella pneumoniae, > 500 µM; with Streptococcus pneumoniae, 5 µM; in the assay with Staphylococcus aureus, 12 µM.

The values are drawn from ChEMBL document CHEMBL1158708, “Cerylimycins [corrected] A and B: antibacterial triterpenes from the new species Tricholoma sp. AU1” (J Nat Prod, 2005).
